Measured values taken from ChEMBL document CHEMBL3853311, “Deuterium-Labeled Precursor Feeding Reveals a New pABA-Containing Meroterpenoid from the Mango Pathogen Xanthomonas citri pv. mangiferaeindicae” (J Nat Prod, 2016).
pIC50: −log10 of the molar value. Active and inactive are the calls of the source. The rule behind the calls is not given here.

How the values were obtained:
[1] = Cytotoxicity against human MDA-MB-231 cells assessed as decrease in cell viability after 48 hrs by MTT assay; type: functional, cell-based; conditions: MDA-MB-231, 48 h
How it was run: (§1)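 Cells kept in DMEM/F12 with 10% FBS, 2 mM glutamine, penicillin/streptomycin at 37 °C, 5% CO2; exponential-phase cells seeded at 1 × 10^4/well for 24 h. Treated at 0.2, 2 and 20 μg/mL for 48 h at 37 °C; vehicle controls = 100% viability. Formazan dissolved in DMSO, read at 570 nm (620 nm reference). IC50 by four-parameter logistic fit, ≥3 independent measurements, ±95% CI.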

[2] = Cytotoxicity against human Caco2 cells assessed as decrease in cell viability after 48 hrs by MTT assay; type: functional, cell-based; conditions: Caco-2, 48 h; how it was run: as §1
[3] = Cytotoxicity against human HeLa cells assessed as decrease in cell viability after 48 hrs by MTT assay; type: functional, cell-based; how it was run: as §1
[4] = Cytotoxicity against human MCF7 cells assessed as decrease in cell viability after 48 hrs by MTT assay; type: functional, cell-based; conditions: MCF7, 48 h; how it was run: as §1
[5] = Cytotoxicity against human U87MG cells assessed as decrease in cell viability after 48 hrs by MTT assay; type: functional, cell-based, U-87MG ATCC; conditions: U-87 MG; how it was run: as §1
[6] = Cytotoxicity against HEK293 cells assessed as decrease in cell viability after 48 hrs by MTT assay; type: toxicity, cell-based; conditions: human; how it was run: as §1
[7] = Cytotoxicity against human A549 cells assessed as decrease in cell viability after 48 hrs by MTT assay; type: functional, cell-based; conditions: A549, 48 h; how it was run: as §1
[8] = Cytotoxicity against human MPanc96 cells assessed as decrease in cell viability after 48 hrs by MTT assay; type: functional, cell-based; conditions: MPANC96, 48 h; how it was run: as §1
[9] = Cytotoxicity against human PC3 cells assessed as decrease in cell viability after 48 hrs by MTT assay; type: functional, cell-based; conditions: PC-3, 48 h; how it was run: as §1
[10] = Cytotoxicity against human 253JBV cells assessed as decrease in cell viability after 48 hrs by MTT assay; type: functional, cell-based; how it was run: as §1
[11] = organism: Homo sapiens; assay: Induction of autophagy in human 253JBV cells assessed as vacuole formation at 20 ug/ml after 48 hrs by microscopy; type: functional, cell-based
How it was run: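 Bladder cells grown 48 h untreated or with 20 μg/mL test agent, then inspected for morphology and vacuoles by inverted light microscopy against the control group.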

[12] = system: MDA-MB-231; assay: Induction of autophagy in human MDA-MB-231 cells assessed as conversion of LC3-1 to LC3-2 at IC50 to 2 times IC50 after 24 to 48 hrs by immunoblot analysis; type: functional, cell-based
How it was run: (§2)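 Cells seeded at 2.5 × 10^5/well, treated 24 h later at 1/2 IC50, IC50 and 2× IC50 (legend says 24 h, methods 48 h). Controls: MG132 4.76 μg/mL, BafA1 0.1 μg/mL, DMSO. Lysed in RIPA with protease inhibitors, BCA protein assay, 30 μg on 15% Tris/glycine SDS-PAGE. Blotted for LC3-I/II, p62 and polyubiquitinated proteins with HRP secondary and ECL detection.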

[13] = system: HeLa; assay: Induction of autophagy in human HeLa cells assessed as conversion of LC3-1 to LC3-2 at IC50 to 2 times IC50 after 24 to 48 hrs by immunoblot analysis; type: functional, cell-based; how it was run: as §2
[14] = organism: Homo sapiens; assay: Induction of autophagy in human 253JBV cells assessed as conversion of LC3-1 to LC3-2 at IC50 to 2 times IC50 after 24 to 48 hrs by immunoblot analysis; type: functional, cell-based; how it was run: as §2
[15] = system: MDA-MB-231; assay: Induction of autophagy in human MDA-MB-231 cells assessed as decrease in p62 levels at 2 times IC50 after 24 to 48 hrs by immunoblot analysis; type: functional, cell-based; how it was run: as §2
[16] = organism: Homo sapiens; assay: Induction of autophagy in human 253JBV cells assessed as decrease in p62 levels at 2 times IC50 after 24 to 48 hrs by immunoblot analysis; type: functional, cell-based; how it was run: as §2
[17] = system: HeLa; assay: Induction of autophagy in human HeLa cells assessed as decrease in p62 levels at IC50 after 24 to 48 hrs by immunoblot analysis; type: functional, cell-based; how it was run: as §2
[18] = system: MDA-MB-231; assay: Induction of autophagy in human MDA-MB-231 cells assessed as decrease in polyubiquitinated protein levels at IC50 to 2 times IC50 after 24 to 48 hrs by immunoblot analysis; type: functional, cell-based; how it was run: as §2
[19] = organism: Homo sapiens; assay: Induction of autophagy in human 253JBV cells assessed as decrease in polyubiquitinated protein levels at IC50 after 24 to 48 hrs by immunoblot analysis; type: functional, cell-based; how it was run: as §2
[20] = system: HeLa; assay: Induction of autophagy in human HeLa cells assessed as decrease in p62 levels at IC50 after 24 to 48 hrs by immunoblot analysis

Compound: C/C(=C\CC/C(C)=C/Cc1cc(C(=O)O)ccc1N)CC/C=C(\C)CC/C=C(\C)CCC(=O)O
- pIC50 [1]: 4.89
- pIC50 [2]: 4.59
- pIC50 [3]: 4.74
- pIC50 [4]: < 4.37
- pIC50 [5]: < 4.37
- IC50 at 48 h [6]: 6.45 µM
- pIC50 [7]: 4.59
- pIC50 [8]: 4.44
- pIC50 [9]: 4.37
- pIC50 [10]: 4.44
- Activity [11]: Active
- Activity [12]: Active
- Activity [13]: Active
- Activity [14]: Active
- Activity [15]: Active
- Activity [16]: Active
- Activity [17]: Active
- Activity [18]: Active
- Activity [19]: Active
- Activity [20]: Active

Compound: C=C1C(=O)O[C@@H]2C3O[C@]3(C)CC/C=C(\C)CC[C@@H]12 (stereo not given in full)
- pIC50 [1]: 5.36
- pIC50 [2]: 4.63
- pIC50 [3]: 4.64
- pIC50 [4]: 4.56
- pIC50 [5]: 5.31
- IC50 at 48 h [6]: 3.1 µM
- pIC50 [7]: 4.66
- pIC50 [8]: 4.69
- pIC50 [9]: 4.89
- pIC50 [10]: 4.60
